Structures are written as SMILES. Calls of active or inactive are those of the source. The rule behind the calls is not given here.

One test relates to MCF7. Description: Cytotoxicity against human MCF7 cells after 72 hrs by MTT assay. The test is classed as functional, cell-based. The note with it: MCF7, 72 h. In short, it runs like this:
(§1)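 Cells seeded at 10^4/well, exposed 24 h later to graded concentrations (0.01–100 µM) for 72 h at 37°C; MTT 0.5 mg/ml for 2 h, formazan dissolved in DMSO, absorbance at 570 nm. […] Colon lines in DMEM, breast lines in RPMI, both with 10% FCS.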
In general terms: Tetrazolium dyes change colour on reduction, which living cells bring about.

Test [1] is described as follows: Cytotoxicity against human HCT116 cells after 72 hrs by MTT assay. The class given is functional, cell-based. The note with it: HCT-116, 72 h. The procedure, abridged: as §1
A further test concerns SW-620. Put plainly: Cytotoxicity against human SW620 cells after 72 hrs by MTT assay. The note with it: SW-620, 72 h. The class given is functional, cell-based. In short, it runs like this:
as §1

Test [2] deals with HT-29. Description: Growth inhibition of human HT-29 cells at cytotoxic IC50 level after 3 days by trypan blue dye exclusion assay. The class given is functional. In short, it runs like this:
(§2)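 HT29 cells treated 48 h after seeding, dosed daily with daily medium change over three days; drug diluted in DMSO, controls 0.1% (v/v) DMSO. Cells trypsinized, mixed 1:1 with 0.04% trypan blue, live cells counted by hematimeter. Reported as mitotic index (treated/DMSO count); triplicates from two independent experiments.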

For test [3], the system named is HT-29. Description: Cytotoxicity against human HT-29 cells after 72 hrs by MTT assay. The test is classed as functional, cell-based. The note with it: HT-29, 72 h. The procedure, abridged: as §1
For test [4], the system named is HT-29. Description: Induction of cell cycle arrest in human HT-29 cells assessed as increase in accumulation at G0/G1 phase at 0.5 to 10 uM by propidium iodide staining based flow cytometry. The class given is functional. For orientation: Flow cytometry measures light scatter and fluorescence of single cells or particles in a stream.
Another test has as its system MDA-MB-231. Description: Cytotoxicity against human MDA-MB-231 cells after 72 hrs by MTT assay. The note with it: MDA-MB-231, 72 h. The test is classed as functional, cell-based. In short, it runs like this: as §1
Test [5] deals with HT-29. Description: Induction of cell cycle arrest in human HT-29 cells assessed as accumulation at subG1 phase at 0.5 to 10 uM by propidium iodide staining based flow cytometry. The class given is functional.
The test system of test [6] is HT-29. Put plainly: Induction of cell cycle arrest in human HT-29 cells assessed as increase in accumulation at S phase at 0.5 to 10 uM by propidium iodide staining based flow cytometry. The class given is functional.
Test [7] deals with HT-29. Put plainly: Growth inhibition of human HT-29 cells at 0.5 to 10 uM after 3 days by trypan blue dye exclusion assay. The class given is functional. In short, it runs like this: as §2
Test [8] concerns HT-29. Description: Growth inhibition of human HT-29 cells at 10 uM after 3 days by trypan blue dye exclusion assay. The class given is functional. The note with it: HT-29, 72 h, read-out: GI. The procedure, abridged:
as §2

One may read the IC50 as the concentration that inhibits the measured activity by half. Regarding `COc1ccc(-c2cc(/N=C3\SCC(=O)N3c3cccc(OC)c3)cs2)cc1`, the IC50 in the test with MCF7 is 1.9 µM; in test [1], 2.7 µM; with SW-620, 3.5 µM; with HT-29 [3], 11.7 µM; with MDA-MB-231, 2.7 µM. Also, in the test with HT-29 [2], the “growth inhibition (GI)” value is listed as 50%. In the test on HT-29 [4], the outcome was Active. In addition, the outcome in the test on HT-29 [5] was inactive.
In the case of `O=C1CS/C(=N\c2csc(-c3ccc(Cl)cc3)c2)N1c1cccc2ccccc12`, the figures for the IC50 in the test with MCF7, with SW-620 and with HT-29 [3] were above 50 µM, 19.5 µM and above 50 µM, respectively.
Regarding `O=C1CS/C(=N\c2csc(-c3ccc(Cl)cc3)c2)N1`, the half-maximal inhibitory concentration (IC50) in the test on MCF7 is above 50 µM; in [1], above 50 µM; in the test on SW-620, above 50 µM; in the test on HT-29 [3], 17.1 µM; with MDA-MB-231, above 50 µM.
For `O=C1N/C(=N/c2csc(-c3ccc(Cl)cc3)c2)S/C1=C\c1ccccn1`, the IC50 with MCF7 was 30.2 µM; in test [1] it was 21.6 µM; with SW-620 it was above 50 µM; in the test with HT-29 [3] it was 11.5 µM; in the test on MDA-MB-231, 10.9 µM. Also, in the test on HT-29 [2], the “growth inhibition (GI)” value is listed as 40%. The result in the test on HT-29 [5] was inactive. In addition, the outcome with HT-29 [6] was Active.
Regarding `COc1cccc(N2C(=O)CS/C2=N\c2csc(-c3ccc(C)cc3)c2)c1`, the IC50 is above 50 µM with MCF7; 41 µM in test [1]; above 50 µM in the test with SW-620; above 50 µM with HT-29 [3]; above 50 µM in the test with MDA-MB-231.
As to `O=C1N/C(=N/c2csc(-c3ccc(Cl)cc3)c2)S/C1=C\c1ccccc1`, the IC50 was above 50 µM in the test on MCF7; 11.2 µM in test [1]; above 50 µM in the test with SW-620; 10.5 µM with HT-29 [3]; 18 µM with MDA-MB-231. Moreover, the result in the test with HT-29 [5] was inactive. For the same compound, the result in the test on HT-29 [6] was Active.
On to `CCCCCC/C=C1\S/C(=N\c2csc(-c3ccc(Cl)cc3)c2)NC1=O`, for which the results for the IC50 in the test with MCF7 and with HT-29 [3] were above 50 µM and 33.5 µM, respectively.
Take `O=C1N/C(=N/c2csc(-c3ccc(Cl)cc3)c2)S/C1=C\c1ccc(F)cc1`: the IC50 was above 50 µM in the test with MCF7, 7.4 µM in test [1], 8.7 µM in the test with SW-620 and 4.1 µM in the test with HT-29 [3]. Further, in the test with HT-29 [2], the “growth inhibition (GI)” value was found to be 25%.
As to `COc1cccc(N2C(=O)CS/C2=N\c2csc(-c3cccc4ccccc34)c2)c1`, the IC50 in the test with MCF7 and in the test with HT-29 [3] was above 50 µM each time.
In the case of `O=C1N/C(=N/c2nc(-c3ccc(Cl)cc3)cs2)S/C1=C\c1ccc(F)cc1`, the 50% inhibitory concentration (IC50) in the test with MCF7 was above 50 µM; in [1], 7.5 µM; in the test on SW-620, above 50 µM; with HT-29 [3] it was 2.9 µM; in the test with MDA-MB-231 it was above 50 µM.
Consider `CN(C)c1ccc(N2C(=O)CS/C2=N\c2csc(-c3ccc(Cl)cc3)c2)cc1`, for which the IC50 in the test on MCF7 is above 50 µM; with HT-29 [3], 29.2 µM.
On to `Cc1ccc(N2C(=O)CS/C2=N\c2csc(-c3ccc(Cl)cc3)c2)cc1`, for which the IC50 with MCF7 was above 50 µM; with SW-620, above 50 µM; in the test with HT-29 [3], 28.9 µM.
Take `COc1ccc(N2C(=O)CS/C2=N\c2csc(-c3ccc(Cl)cc3)c2)cc1OC`: the IC50 in the test on MCF7 was 18.7 µM; in [1] it was 49.8 µM; with SW-620, above 50 µM; in the test with HT-29 [3], 14.1 µM; with MDA-MB-231, 46.9 µM.
Turning to `O=C1N/C(=N/c2csc(-c3ccc(Cl)cc3)c2)S/C1=C\c1ccc2ccccc2c1`, the IC50 is 1.2 µM in the test with MCF7; 3 µM in test [1]; above 50 µM in the test on SW-620; 3.7 µM in the test on HT-29 [3]; 1.8 µM in the test with MDA-MB-231. Moreover, the “growth inhibition (GI)” value with HT-29 [2] turned out to be 50%.
As to `O=C1CS/C(=N\c2csc(-c3ccc(Cl)cc3)c2)N1c1ccc(Cl)cc1`, the IC50 is above 50 µM with MCF7, above 50 µM in the test on SW-620 and 36.6 µM with HT-29 [3].
Regarding `COc1cccc(N2C(=O)CS/C2=N\c2csc(-c3ccccc3)c2)c1`, in the test on HT-29 [3], half-maximal inhibition (IC50) was put at 38.3 µM.
For `Cc1ccc(-c2cc(/N=C3/NC(=O)CS3)cs2)cc1`, the IC50 (with MCF7; in test [1]; in the test on SW-620; with HT-29 [3]; in the test on MDA-MB-231) was above 50 µM throughout.
In the case of `COc1ccc(-c2cc(/N=C3/NC(=O)CS3)cs2)cc1`, the 50% inhibitory concentration (IC50) (in the test on MCF7; in [1]; in the test on SW-620; in the test on HT-29 [3]; in the test with MDA-MB-231) was above 50 µM in each case.
Consider `O=C1N/C(=N/c2nc(-c3ccc(Cl)cc3)cs2)S/C1=C\c1ccc2ccccc2c1`, for which the IC50 is 0.3 µM in the test with MCF7; 1.2 µM in test [1]; 20.3 µM in the test on SW-620; 1.8 µM in the test with HT-29 [3]; 0.9 µM with MDA-MB-231. Besides, the “growth inhibition (GI)” value was below 25% in the test on HT-29 [2] and below 5% with HT-29 [7].
In the case of `O=C1N/C(=N/c2csc(-c3ccc(Cl)cc3)c2)S/C1=C\c1ccc(Cl)cc1`, the half-maximal inhibitory concentration (IC50) in the test on MCF7 turned out to be 6.7 µM; in test [1], 11.6 µM; with SW-620, 4.6 µM; with HT-29 [3] it was 2.8 µM; in the test on MDA-MB-231, 6.4 µM. Besides, the “growth inhibition (GI)” value in the test with HT-29 [2] is given as 25%.
On to `O=C1N/C(=N/c2csc(-c3ccc(Cl)cc3)c2)S/C1=C\c1ccc(Br)cc1`, for which the half-inhibitory concentration (IC50) with MCF7 worked out at 2.5 µM; in [1] it was 3.3 µM; in the test on SW-620 it was 0.7 µM; with HT-29 [3] it was 2 µM; with MDA-MB-231 it was 3.5 µM. Besides, the “growth inhibition (GI)” value in the test on HT-29 [2] stood at 25%. Also, the outcome in the test on HT-29 [5] was inactive. Also, the result in the test with HT-29 [6] was Active.
In the case of `O=C1CS/C(=N\c2csc(-c3cccc4ccccc34)c2)N1`, the 50% inhibitory concentration (IC50) (with MCF7; in [1]; in the test with SW-620; with HT-29 [3]; in the test on MDA-MB-231) was above 50 µM in each case.
Turning to `Cc1ccc(/C=C2\S/C(=N\c3nc(-c4ccc(Cl)cc4)cs3)NC2=O)cc1`, the IC50 in the test with MCF7 worked out at 0.4 µM; in test [1] it was 0.5 µM; in the test with SW-620, 0.89 µM; with HT-29 [3] it was 0.5 µM; in the test on MDA-MB-231, 0.8 µM. The “growth inhibition (GI)” value in the test with HT-29 [2] was below 25%. For the same compound, in the test on HT-29 [8], the inhibition of growth at 10 µM stood at 40%.
In the case of `O=C1N/C(=N/c2csc(-c3ccc(Cl)cc3)c2)S/C1=C\c1ccc(O)cc1`, the IC50 with MCF7 and with HT-29 [3] was above 50 µM in each case.
Consider `CC(C)(C)c1cc(/N=C2/NC(=O)CS2)cs1`, for which the IC50 (in the test on MCF7; in [1]; in the test with SW-620; in the test with HT-29 [3]; in the test with MDA-MB-231) was above 50 µM in each case.
Consider `O=C1CS/C(=N\c2nc(-c3ccc(Cl)cc3)cs2)N1`, for which the IC50 in the test with MCF7 is above 50 µM; in test [1], 23.8 µM; in the test with SW-620, above 50 µM; in the test on HT-29 [3], 8.9 µM; with MDA-MB-231 it was above 50 µM.
On to `O=C1CS/C(=N\c2csc(-c3ccccc3)c2)N1`, for which the IC50 (in the test on MCF7; in [1]; in the test on SW-620; with HT-29 [3]; with MDA-MB-231) was above 50 µM throughout.
Regarding `O=C1CS/C(=N\c2c[se]c(-c3ccc(Cl)cc3)c2)N1`, the IC50 in the test on MCF7, with SW-620 and in the test with HT-29 [3] was above 50 µM throughout.
Consider `O=C1CS/C(=N\c2csc(-c3ccc(Cl)cc3)c2)N1c1ccccc1`, for which the IC50 in the test on MCF7 was above 50 µM; in the test on HT-29 [3] it was 41.4 µM.
Consider `COc1cccc(N2C(=O)CS/C2=N\c2csc(-c3ccc(Cl)cc3)c2)c1`, for which the IC50 in the test with MCF7 is above 50 µM; in test [1], above 50 µM; with SW-620 it was 33 µM; with HT-29 [3] it was 24.6 µM; in the test with MDA-MB-231, above 50 µM.

Values taken from ChEMBL document CHEMBL3414496, “Synthesis and biological evaluation of novel 2-heteroarylimino-1,3-thiazolidin-4-ones as potential anti-tumor agents” (Eur J Med Chem, 2015).
